According to ChEMBL document CHEMBL5260824, “9-Deazapurines as Broad-Spectrum Inhibitors of the ABC Transport Proteins P-Glycoprotein, Multidrug Resistance-Associated Protein 1, and Breast Cancer Resistance Protein” (J Med Chem, 2017):

Legend:
[1] = Reversal of SN-38 resistance in dog MDCK-II-BCRP cells assessed as SN-38 GI50 at 1 uM measured for 72 hrs by MTT assay; format: functional; conditions: Canis lupus familiaris
Procedure, shortened: (§1)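 Reversal assay: resistant lines (A2780/ADR, H69AR, MDCK II BCRP) and parental lines seeded as for MTT assay with modulator solutions of 1, 10 and 100 µM added (final 0.1, 1, 10 µM) and daunorubicin (P-gp, MRP1) or SN-38 (BCRP) at final 10 nM–10 µM. 72 h, MTT read-out; GI50 by variable-slope fit. Resistance factor = resistant/sensitive GI50; potentiation factor = GI50 without/with modulator.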

[2] = biological target: T1, Broad substrate specificity ATP-binding cassette transporter ABCG2 (Homo sapiens, UniProt Q9UNQ0); experiment: Inhibition of BCRP (unknown origin) expressed in dog MDCK-II cells using pheophorbide A as substrate preincubated for 20 mins followed by substrate addition and measured after 120 mins by flow cytometry analysis; format: cell-based
T1 sequence (Q9UNQ0 whole entry): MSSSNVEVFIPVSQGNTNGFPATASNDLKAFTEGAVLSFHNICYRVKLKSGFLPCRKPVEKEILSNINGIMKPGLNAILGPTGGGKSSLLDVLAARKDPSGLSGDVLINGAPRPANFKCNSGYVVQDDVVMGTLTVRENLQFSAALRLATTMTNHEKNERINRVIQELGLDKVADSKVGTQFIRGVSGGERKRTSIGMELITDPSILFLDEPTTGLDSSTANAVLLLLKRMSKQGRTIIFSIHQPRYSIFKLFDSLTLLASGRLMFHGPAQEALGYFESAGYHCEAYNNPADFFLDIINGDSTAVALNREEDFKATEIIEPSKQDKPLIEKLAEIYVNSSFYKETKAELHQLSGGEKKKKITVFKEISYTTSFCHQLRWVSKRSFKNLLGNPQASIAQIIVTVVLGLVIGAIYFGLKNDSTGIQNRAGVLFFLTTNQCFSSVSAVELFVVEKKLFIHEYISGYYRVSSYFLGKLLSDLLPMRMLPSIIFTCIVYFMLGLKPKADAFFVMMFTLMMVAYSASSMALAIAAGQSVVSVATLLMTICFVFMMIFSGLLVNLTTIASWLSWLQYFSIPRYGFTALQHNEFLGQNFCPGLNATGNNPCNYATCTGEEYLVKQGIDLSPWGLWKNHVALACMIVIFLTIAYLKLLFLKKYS
Procedure, shortened: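 MDCK II cells transfected with human wild-type BCRP cDNA C-terminally fused to GFP, grown in DMEM/10% FBS. About 45,000 cells per well preincubated 20 min at 37 °C, 5% CO2 with compound (100 nM–100 µM added solutions), then pheophorbide A (5 µM solution added) for 120 min to steady state. Resuspended; flow cytometry, 488 nm excitation, FL3 (≥670 nm); GFP in FL1. Reference inhibitor 24 at 10 µM = 100%.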

[3] = Reversal of drug resistance in human A2780 ADR cells expressing P-gp; format: functional, cell-based
Procedure, shortened: (§2)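 Cells seeded per well (A2780/ADR 8,000; H69AR 20,000; MDCK II BCRP 3,000) with test compound at 1, 10 or 100 µM solutions added before cells. Daunorubicin (P-gp, MRP1) or SN-38 (BCRP) added to final 10 nM–10 µM. 72 h at 37 °C, then MTT viability read at 570 nm. GI50 from variable-slope nonlinear fits, compared with parental lines; three independent experiments in duplicate.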

[4] = Antiproliferative activity against human A2780 ADR cells assessed as reduction in cell viability measured for 72 hrs bt MTT assay; format: functional
P-gp (ABCB1) = P-gp (ABCB1) (Homo sapiens, UniProt P08183); experiment: Inhibition of P-gp (unknown origin) at 10 uM incubated for 30 mins by calcein AM analysis relative to control; conditions: probe calcein AM
Procedure, shortened: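 A2780/ADR cells (doxorubicin-selected, P-gp overexpressing), about 30,000 per well in Krebs-HEPES buffer pH 7.4, incubated 30 min at 37 °C with compound (100 nM–100 µM added solutions). Calcein AM (3.125 µM solution added) then fluorescence read every 60 s at 37 °C, ex 485/em 520 nm; slope over minutes 5–30 plotted vs log concentration. Cyclosporine A 10 µM = 100% inhibition, buffer = 0%.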

MRP1 = MRP1 (Homo sapiens, UniProt P33527); experiment: Inhibition of MRP1 in human NCI-H69AR cells at 10 uM incubated for 180 mins in presence of daunorubicin by flow cytometry analysis relative to control; format: cell-based; conditions: probe daunorubicin
Procedure, shortened: (§3)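 H69AR cells (doxorubicin-selected small cell lung cancer, RPMI-1640/20% FBS), about 60,000 per well, preincubated 15 min with compound (100 nM–100 µM added solutions, in unsupplemented medium), then daunorubicin (30 µM solution added); steady state after 180 min, 37 °C, 5% CO2. Cells resuspended; flow cytometry, 488 nm excitation, FL3 (≥670 nm). Reference inhibitor 75 at 10 µM = 100%; Imax relative to it.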

[5] = Antiproliferative activity against dog MDCK-II-BCRP cells assessed as reduction in cell viability measured for 72 hrs bt MTT assay; format: functional; conditions: Canis lupus familiaris
[6] = biological target: Multidrug resistance-associated protein 1 (Homo sapiens, UniProt P33527); experiment: Inhibition of MRP1 in human NCI-H69AR cells incubated for 180 mins in presence of daunorubicin by flow cytometry analysis; format: cell-based; procedure, shortened: as §3
[7] = Reversal of Daunorubicin resistance in human A2780 ADR cells assessed as Daunorubicin GI50 at 1 uM measured for 72 hrs by MTT assay; format: functional; procedure, shortened: as §1
H69AR [8] = experiment: Reversal of drug resistance in human NCI-H69AR cells expressing MRP1; format: functional, cell-based; procedure, shortened: as §2
[9] = Reversal of Daunorubicin resistance in human A2780 ADR cells assessed as Daunorubicin GI50 at 0.1 uM measured for 72 hrs by MTT assay; format: functional; procedure, shortened: as §1
[10] = Sensitization of human A2780 ADR cells expressing P-gp assessed as maximal sensitivity at 10 uM relative to control; format: functional
Procedure, shortened: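 Resistant lines were exposed to daunorubicin (A2780/ADR, H69AR) or SN-38 (MDCK II BCRP) over 10 nM–10 µM final, with or without modulator, for 72 h. Viability was read by MTT. Potentiation factor is GI50 without modulator over GI50 with modulator. Maximal sensitization is pf at 10 µM divided by the native resistance factor, in percent.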

[11] = Sensitization of dog MDCK-II-BCRP cells expressing BCRP assessed as maximal sensitivity at 10 uM relative to control
H69AR [12] = experiment: Reversal of Daunorubicin resistance in human NCI-H69AR cells assessed as Daunorubicin GI50 at 0.1 uM measured for 72 hrs by MTT assay; format: functional; procedure, shortened: as §1

Multidrug resistance-associated protein 1, sequence (P33527 whole entry): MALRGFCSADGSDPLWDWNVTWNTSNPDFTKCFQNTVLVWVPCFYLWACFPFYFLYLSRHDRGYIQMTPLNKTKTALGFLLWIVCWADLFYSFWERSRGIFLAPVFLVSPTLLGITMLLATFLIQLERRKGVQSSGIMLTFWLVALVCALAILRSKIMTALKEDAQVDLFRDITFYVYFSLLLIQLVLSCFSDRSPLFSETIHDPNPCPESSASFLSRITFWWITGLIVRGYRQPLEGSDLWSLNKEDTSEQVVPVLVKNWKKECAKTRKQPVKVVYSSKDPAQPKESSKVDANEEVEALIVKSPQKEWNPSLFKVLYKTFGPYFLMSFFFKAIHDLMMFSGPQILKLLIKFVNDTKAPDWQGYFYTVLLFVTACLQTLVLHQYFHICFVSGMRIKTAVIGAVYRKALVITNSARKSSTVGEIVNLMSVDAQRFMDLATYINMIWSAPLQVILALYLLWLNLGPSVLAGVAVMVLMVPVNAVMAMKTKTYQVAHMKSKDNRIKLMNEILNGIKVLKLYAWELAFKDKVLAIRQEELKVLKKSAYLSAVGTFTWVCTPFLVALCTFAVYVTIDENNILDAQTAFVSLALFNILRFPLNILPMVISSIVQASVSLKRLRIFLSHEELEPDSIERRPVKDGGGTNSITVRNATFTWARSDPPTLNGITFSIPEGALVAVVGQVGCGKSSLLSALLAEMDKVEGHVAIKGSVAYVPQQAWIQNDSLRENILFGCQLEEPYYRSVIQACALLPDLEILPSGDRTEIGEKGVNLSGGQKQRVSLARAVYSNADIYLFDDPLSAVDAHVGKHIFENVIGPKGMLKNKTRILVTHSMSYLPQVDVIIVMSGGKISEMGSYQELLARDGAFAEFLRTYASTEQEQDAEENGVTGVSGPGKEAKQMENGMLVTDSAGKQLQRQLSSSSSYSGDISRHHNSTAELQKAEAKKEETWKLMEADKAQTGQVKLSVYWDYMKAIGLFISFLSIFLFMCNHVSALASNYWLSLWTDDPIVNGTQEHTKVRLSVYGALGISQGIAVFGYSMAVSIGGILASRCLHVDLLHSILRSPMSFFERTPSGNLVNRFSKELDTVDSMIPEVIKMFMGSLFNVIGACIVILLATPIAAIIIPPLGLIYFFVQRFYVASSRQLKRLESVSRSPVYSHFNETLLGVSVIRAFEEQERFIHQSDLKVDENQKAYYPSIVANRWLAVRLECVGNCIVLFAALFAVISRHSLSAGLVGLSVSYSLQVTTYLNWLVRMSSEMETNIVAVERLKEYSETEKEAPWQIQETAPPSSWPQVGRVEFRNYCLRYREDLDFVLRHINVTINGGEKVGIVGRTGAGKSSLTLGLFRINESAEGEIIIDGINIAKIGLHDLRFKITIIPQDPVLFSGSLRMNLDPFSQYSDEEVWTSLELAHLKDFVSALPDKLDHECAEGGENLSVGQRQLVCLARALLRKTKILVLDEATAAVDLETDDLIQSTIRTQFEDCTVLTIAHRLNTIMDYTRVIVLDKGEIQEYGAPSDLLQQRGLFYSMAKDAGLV
MRP1, sequence (P33527 whole entry): as above
P-gp (ABCB1), sequence (P08183 whole entry): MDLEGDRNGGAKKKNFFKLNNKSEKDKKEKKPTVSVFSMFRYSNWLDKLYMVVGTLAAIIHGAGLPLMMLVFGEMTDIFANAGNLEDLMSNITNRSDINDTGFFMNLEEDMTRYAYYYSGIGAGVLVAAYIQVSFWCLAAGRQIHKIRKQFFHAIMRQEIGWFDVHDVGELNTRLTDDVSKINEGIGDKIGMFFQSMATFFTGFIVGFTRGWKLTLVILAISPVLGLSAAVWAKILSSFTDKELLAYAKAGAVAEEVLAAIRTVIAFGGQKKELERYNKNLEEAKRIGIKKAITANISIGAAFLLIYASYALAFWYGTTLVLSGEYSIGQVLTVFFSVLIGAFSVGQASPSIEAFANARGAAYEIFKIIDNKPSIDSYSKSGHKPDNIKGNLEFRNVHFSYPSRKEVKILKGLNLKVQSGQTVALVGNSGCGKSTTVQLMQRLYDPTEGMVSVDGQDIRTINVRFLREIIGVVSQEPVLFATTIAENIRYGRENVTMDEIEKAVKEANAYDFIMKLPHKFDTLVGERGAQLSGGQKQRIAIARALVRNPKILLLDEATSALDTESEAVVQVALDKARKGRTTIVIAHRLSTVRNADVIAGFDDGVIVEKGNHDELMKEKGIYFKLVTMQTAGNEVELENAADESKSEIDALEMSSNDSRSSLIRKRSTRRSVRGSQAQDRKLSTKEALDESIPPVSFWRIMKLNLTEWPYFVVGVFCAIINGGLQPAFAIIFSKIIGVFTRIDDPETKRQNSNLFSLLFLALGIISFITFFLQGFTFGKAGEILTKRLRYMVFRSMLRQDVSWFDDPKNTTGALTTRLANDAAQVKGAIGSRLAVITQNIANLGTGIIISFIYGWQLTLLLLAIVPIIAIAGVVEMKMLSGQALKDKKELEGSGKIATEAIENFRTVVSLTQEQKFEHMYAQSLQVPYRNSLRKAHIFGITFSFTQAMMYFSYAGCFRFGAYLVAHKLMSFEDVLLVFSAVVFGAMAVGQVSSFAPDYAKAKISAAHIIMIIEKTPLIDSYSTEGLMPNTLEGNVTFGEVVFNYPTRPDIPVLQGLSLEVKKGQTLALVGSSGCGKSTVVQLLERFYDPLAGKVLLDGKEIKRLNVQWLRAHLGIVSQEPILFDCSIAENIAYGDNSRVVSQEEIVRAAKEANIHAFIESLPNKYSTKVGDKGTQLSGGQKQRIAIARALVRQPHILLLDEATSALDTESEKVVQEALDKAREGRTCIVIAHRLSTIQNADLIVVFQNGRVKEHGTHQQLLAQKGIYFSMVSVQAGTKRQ

- IC50 [2]: 1690 nM
- EC50 [3]: 563 nM
- inhibition at 0.5 h, 10 µM (P-gp (ABCB1)): > 25%
- inhibition at 3 h, 10 µM (MRP1): > 25%
- IC50 [6]: 501 nM
- EC50 (H69AR [8]): 959 nM
SMILES: N#Cc1cn(CCCc2ccccc2)c2c(N3CCN(CCc4c[nH]c5ccccc45)CC3)ncnc12
- GI50 [1]: 211 nM
- GI50 [4]: 13700 nM
- GI50 [5]: 23200 nM
- GI50 [7]: 58 nM
- GI50 [9]: 286 nM
- Activity [10]: 24%
- Activity [11]: 140%
- GI50 (H69AR [12]): 2100 nM
